Measured values reported in ChEMBL document CHEMBL1137580, “Synthesis, potency, and in vivo profiles of quinoline containing histamine H3 receptor inverse agonists” (J Med Chem, 2007).
≈ marks a conversion by molar mass, not a printed value. Calls of active or inactive are those of the source. No cut-off for these calls is given here.

Tests used:
[1] = test system: Rattus norvegicus; assay: Volume of distribution in rat at 1 mg/kg, iv; format: ADME, organism-based; parameters: dose 1 mg/kg, route intravenous; details: in vivo
[2] = Protein binding in rat plasma; format: ADME, cell-free; details: read-out: PPB (converted)
[3] = test system: Brain; assay: Drug level in rat brain at 1 mg/kg, iv; format: ADME, organism-based; parameters: dose 1 mg/kg, route intravenous; details: in vivo
In short: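 Rats dosed i.v. at 1 mg/kg; brain concentration measured 1 h post-dose by HPLC-MS; n ≥ 3, SEM <11% of mean unless stated.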

[4] = Protein binding in monkey plasma; format: ADME, cell-free, Macaca mulatta; details: rhesus monkey, read-out: PPB (converted)
[5] = test system: Rattus norvegicus; assay: Memory enhancing effect in ip dosed adult rat by social recognition memory method; format: functional, organism-based
In short: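 Adult rat explores a juvenile 5 min, separated 2 h, re-exposed 5 min; compound or saline i.p. right after first exposure; investigation ratio (second/first time); ciproxifan 1 mg/kg standard; n ≥ 12, Dunnett's post hoc, P < 0.05; efficacious doses in mg/kg.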

[6] = Half life in rat at 1 mg/kg, iv; format: ADME, organism-based; parameters: dose 1 mg/kg, route intravenous; details: in vivo
[7] = Clearance in rat at 1 mg/kg, iv; format: ADME, organism-based; parameters: dose 1 mg/kg, route intravenous; details: in vivo
[8] = Oral bioavailability in rat at 1 mg/kg; format: ADME, organism-based; details: in vivo
In short: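 Oral dosing in rats at 1 mg/kg, n = 3 animals; F (%) given as mean, SEM <20% of mean unless stated.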

[9] = Ratio of drug level in brain to blood in rat at 1 mg/kg, iv; format: ADME, organism-based; parameters: dose 1 mg/kg, route intravenous
In short: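 Rats given 1 mg/kg i.v.; brain and plasma concentrations measured 1 h after dosing by HPLC-MS, and the brain-to-plasma ratio was taken from these; n ≥ 3 animals.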

[10] = Protein binding in dog plasma; format: ADME, cell-free, Canis lupus familiaris; details: read-out: PPB (converted)
[11] = Ratio of drug level in brain to blood in mouse at 1 mg/kg, ip; format: ADME, organism-based; parameters: dose 1 mg/kg, route intraperitoneal
In short: (§1)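 Mice dosed i.p. at 1 mg/kg; brain and blood sampled 1 h after dosing, concentrations by HPLC-MS; n ≥ 3, SEM <11% of mean unless stated.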

[12] = test system: Brain; assay: Drug level in mouse brain at 1 mg/kg, ip; format: ADME, organism-based; parameters: dose 1 mg/kg, route intraperitoneal; details: in vivo; in short: as §1
[13] = test system: Plasma; assay: Drug level in rat plasma at 0.1 mg/kg; format: ADME, organism-based; parameters: dose 0.1 mg/kg; details: in vivo
[14] = test system: Rattus norvegicus; assay: Memory enhancing effect in ip dosed rat by five trial inhibitory avoidance method at 3 mg/kg; format: functional, organism-based; parameters: dose 3 mg/kg
[15] = molecular target: T1, Cytochrome P450 1A2 (Homo sapiens, UniProt P05177); assay: Inhibition of CYP1A2 at 10 to 20 uM; format: ADME
T1 sequence (P05177 whole entry): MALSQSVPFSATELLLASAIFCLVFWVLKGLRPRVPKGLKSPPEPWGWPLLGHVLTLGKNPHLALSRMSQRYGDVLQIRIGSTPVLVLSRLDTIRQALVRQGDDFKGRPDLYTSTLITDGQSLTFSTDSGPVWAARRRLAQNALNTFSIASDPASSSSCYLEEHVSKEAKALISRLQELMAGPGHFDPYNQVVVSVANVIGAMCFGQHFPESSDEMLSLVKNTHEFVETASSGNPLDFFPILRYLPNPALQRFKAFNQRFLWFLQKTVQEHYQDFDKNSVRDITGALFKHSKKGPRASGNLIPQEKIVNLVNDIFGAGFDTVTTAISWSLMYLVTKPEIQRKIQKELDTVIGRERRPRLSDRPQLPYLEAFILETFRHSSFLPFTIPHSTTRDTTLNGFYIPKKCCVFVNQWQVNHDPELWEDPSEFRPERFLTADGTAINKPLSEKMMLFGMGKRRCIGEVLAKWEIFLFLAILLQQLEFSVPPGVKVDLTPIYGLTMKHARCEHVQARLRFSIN

[16] = molecular target: Cytochrome P450 2E1 (Homo sapiens, UniProt P05181); assay: Inhibition of CYP2E1 at 10 to 20 uM; format: ADME
Chain of Cytochrome P450 2E1 (P05181 whole entry): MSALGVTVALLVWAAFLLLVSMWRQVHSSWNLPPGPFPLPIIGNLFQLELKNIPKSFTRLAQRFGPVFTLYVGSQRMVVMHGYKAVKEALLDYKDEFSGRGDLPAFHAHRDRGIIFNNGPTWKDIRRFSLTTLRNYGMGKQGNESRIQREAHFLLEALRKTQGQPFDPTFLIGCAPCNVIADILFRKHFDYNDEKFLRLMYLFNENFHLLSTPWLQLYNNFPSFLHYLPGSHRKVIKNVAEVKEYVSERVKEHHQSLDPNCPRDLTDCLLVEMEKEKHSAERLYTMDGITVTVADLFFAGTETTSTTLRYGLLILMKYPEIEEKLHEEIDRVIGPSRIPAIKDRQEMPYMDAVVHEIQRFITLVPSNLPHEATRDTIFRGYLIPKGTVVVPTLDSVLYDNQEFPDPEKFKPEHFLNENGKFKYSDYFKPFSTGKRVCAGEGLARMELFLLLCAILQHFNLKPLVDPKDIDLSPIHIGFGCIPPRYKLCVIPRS

[17] = molecular target: Cytochrome P450 2C19 (Homo sapiens, UniProt P33261); assay: Inhibition of CYP2C19 at 10 to 20 uM; format: ADME
Chain of Cytochrome P450 2C19 (P33261 whole entry): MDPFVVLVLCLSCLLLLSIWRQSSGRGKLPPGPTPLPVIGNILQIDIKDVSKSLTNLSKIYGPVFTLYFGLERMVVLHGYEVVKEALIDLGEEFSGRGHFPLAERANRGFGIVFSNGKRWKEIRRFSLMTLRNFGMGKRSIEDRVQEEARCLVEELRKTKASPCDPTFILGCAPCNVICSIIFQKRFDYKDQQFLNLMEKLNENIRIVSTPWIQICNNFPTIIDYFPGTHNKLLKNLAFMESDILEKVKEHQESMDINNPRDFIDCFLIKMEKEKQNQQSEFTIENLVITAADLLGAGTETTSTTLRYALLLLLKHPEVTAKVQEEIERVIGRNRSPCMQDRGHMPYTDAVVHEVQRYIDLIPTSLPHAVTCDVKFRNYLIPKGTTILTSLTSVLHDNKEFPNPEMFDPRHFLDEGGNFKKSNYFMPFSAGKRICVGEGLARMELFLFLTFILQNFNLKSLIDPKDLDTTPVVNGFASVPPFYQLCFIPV

[18] = test system: Rattus norvegicus; assay: Memory enhancing effect in ip dosed adult rat by five trial inhibitory avoidance method; format: functional, organism-based
[19] = Bioavailability in dog; format: ADME, organism-based, Canis lupus familiaris; details: in vivo
[20] = Solubility in water at pH 7; format: physicochemical
[21] = organism: Homo sapiens; assay: Inhibition of human sigma receptor at 10 uM
[22] = molecular target: Cytochrome P450 3A4 (Homo sapiens, UniProt P08684); assay: Inhibition of CYP3A4 at 10 to 20 uM; format: ADME
Chain of Cytochrome P450 3A4 (P08684 whole entry): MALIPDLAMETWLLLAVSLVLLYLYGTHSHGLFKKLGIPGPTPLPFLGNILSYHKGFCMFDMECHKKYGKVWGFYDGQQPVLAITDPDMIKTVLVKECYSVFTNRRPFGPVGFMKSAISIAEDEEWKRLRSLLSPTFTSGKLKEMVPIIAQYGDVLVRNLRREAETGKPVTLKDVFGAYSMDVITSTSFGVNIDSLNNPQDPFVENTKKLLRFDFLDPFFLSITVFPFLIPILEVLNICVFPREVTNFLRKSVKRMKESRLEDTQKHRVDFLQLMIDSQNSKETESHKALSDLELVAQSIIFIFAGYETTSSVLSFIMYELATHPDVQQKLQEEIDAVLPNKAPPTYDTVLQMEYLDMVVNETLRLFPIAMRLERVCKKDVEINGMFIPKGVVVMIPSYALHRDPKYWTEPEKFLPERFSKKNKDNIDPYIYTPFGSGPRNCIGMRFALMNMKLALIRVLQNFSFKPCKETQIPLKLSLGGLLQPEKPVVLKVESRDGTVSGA

[23] = test system: Rattus norvegicus; assay: CNS toxicity assessed as hypoactivity in rat at 2.8 mg/kg; format: organism-based; parameters: dose 2.8 mg/kg; details: in vivo
[24] = Photostability of the UV light irradiated compound; format: ADME
[25] = molecular target: T2, Cytochrome P450 2A6 (Homo sapiens, UniProt P11509); assay: Inhibition of CYP2A6 at 10 to 20 uM; format: ADME
T2 sequence (P11509 whole entry): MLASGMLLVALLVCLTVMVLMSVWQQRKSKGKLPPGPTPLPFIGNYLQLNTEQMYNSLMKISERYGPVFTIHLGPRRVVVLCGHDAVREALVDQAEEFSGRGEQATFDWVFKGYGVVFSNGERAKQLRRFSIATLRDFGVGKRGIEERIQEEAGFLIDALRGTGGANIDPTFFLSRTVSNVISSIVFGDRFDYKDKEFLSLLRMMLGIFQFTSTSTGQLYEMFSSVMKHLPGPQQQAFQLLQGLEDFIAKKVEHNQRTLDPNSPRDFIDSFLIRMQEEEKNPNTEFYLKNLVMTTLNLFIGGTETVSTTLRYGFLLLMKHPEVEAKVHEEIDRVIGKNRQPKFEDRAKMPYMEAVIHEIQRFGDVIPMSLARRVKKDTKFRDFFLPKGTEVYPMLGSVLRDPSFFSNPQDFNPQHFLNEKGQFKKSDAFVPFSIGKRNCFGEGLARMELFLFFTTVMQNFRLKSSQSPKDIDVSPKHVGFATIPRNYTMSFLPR

[26] = molecular target: Cytochrome P450 2D6 (Homo sapiens, UniProt P10635); assay: Inhibition of CYP2D6 at 10 to 20 uM; format: ADME
Chain of Cytochrome P450 2D6 (P10635 whole entry): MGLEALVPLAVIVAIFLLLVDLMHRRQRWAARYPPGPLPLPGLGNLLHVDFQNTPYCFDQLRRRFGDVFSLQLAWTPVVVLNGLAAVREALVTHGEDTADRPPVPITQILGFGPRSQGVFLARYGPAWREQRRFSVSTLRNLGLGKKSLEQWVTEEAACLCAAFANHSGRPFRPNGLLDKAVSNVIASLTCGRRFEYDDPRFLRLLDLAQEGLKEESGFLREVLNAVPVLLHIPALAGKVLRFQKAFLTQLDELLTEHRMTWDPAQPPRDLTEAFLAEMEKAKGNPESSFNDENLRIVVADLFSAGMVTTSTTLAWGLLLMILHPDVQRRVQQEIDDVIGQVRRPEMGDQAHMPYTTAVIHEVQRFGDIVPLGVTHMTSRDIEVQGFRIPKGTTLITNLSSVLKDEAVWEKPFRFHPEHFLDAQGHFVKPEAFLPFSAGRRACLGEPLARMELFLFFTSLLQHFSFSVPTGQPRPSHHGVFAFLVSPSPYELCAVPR

[27] = test system: Rattus norvegicus; assay: CNS toxicity assessed as hypoactivity in rat at 9.4 mg/kg; format: organism-based; parameters: dose 9.4 mg/kg; details: in vivo
[28] = molecular target: Cytochrome P450 2C9 (Homo sapiens, UniProt P11712); assay: Inhibition of CYP2C9 at 10 to 20 uM; format: ADME
Chain of Cytochrome P450 2C9 (P11712 whole entry): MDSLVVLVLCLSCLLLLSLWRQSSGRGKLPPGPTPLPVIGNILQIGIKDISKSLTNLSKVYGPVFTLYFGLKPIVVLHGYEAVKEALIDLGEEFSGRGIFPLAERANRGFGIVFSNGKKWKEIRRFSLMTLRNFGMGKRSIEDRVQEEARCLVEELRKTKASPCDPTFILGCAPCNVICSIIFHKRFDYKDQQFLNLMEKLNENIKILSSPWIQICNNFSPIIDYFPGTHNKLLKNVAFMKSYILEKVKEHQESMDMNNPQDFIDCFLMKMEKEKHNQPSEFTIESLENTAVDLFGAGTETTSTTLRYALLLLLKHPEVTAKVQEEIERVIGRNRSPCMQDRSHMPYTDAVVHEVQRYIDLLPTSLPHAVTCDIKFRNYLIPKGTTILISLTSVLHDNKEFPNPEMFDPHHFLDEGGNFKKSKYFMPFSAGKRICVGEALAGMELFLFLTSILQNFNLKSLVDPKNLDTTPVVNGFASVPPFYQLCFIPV

[29] = test system: Rattus norvegicus; assay: CNS toxicity assessed as piloerection in rat at 9.4 mg/kg; format: organism-based; parameters: dose 9.4 mg/kg; details: in vivo
[30] = test system: Plasma; assay: Drug level in rat plasma at 0.3 mg/kg; format: ADME, organism-based; parameters: dose 0.3 mg/kg; details: in vivo
[31] = molecular target: T3, Adenosine receptor A3 (Homo sapiens) (UniProt P0DMS8); assay: Inhibition of human adenosine A3 receptor at 10 uM
T3 sequence (whole entry): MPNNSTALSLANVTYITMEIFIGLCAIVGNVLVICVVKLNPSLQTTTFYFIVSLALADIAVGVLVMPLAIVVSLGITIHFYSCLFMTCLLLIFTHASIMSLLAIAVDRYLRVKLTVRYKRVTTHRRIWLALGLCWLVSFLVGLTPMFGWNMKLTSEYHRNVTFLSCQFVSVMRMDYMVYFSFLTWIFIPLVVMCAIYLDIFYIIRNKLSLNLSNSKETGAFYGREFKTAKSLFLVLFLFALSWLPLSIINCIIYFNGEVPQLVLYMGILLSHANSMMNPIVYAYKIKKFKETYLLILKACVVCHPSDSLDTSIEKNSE

[32] = test system: Rattus norvegicus; assay: CNS toxicity assessed as piloerection in rat at 2.8 mg/kg; format: organism-based; parameters: dose 2.8 mg/kg; details: in vivo
[33] = molecular target: L-type calcium channel (Homo sapiens, UniProt O60840+Q01668+Q13698+Q13936); assay: Inhibition of human L-type calcium channel at 10 uM
[34] = molecular target: T4, Muscarinic acetylcholine receptor M4 (Homo sapiens) (UniProt P08173); assay: Inhibition of human muscarinic M4 receptor at 10 uM
T4 sequence (whole entry): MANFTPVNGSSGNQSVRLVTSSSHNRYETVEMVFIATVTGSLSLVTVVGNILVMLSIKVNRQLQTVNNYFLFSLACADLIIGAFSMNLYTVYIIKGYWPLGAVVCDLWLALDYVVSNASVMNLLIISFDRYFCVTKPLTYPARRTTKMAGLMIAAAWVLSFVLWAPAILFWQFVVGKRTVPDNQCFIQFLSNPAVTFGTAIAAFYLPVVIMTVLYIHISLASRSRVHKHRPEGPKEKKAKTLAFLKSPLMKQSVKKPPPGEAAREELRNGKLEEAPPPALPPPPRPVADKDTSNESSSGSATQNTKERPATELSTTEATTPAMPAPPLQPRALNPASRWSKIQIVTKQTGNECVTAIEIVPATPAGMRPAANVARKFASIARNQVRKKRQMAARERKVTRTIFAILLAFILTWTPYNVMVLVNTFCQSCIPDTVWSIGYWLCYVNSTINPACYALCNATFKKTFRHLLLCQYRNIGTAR

Compound	Vbeta [1]	fraction unbound [2]	Drug uptake [3]	fraction unbound [4]	Activity [5]	half-life [6]	clearance [7]	bioavailability [8]	Kp [9]	fraction unbound [10]	Kp [11]	Drug uptake [12]	Activity [14]	Activity [18]	also measured
Cc1nc2ncccc2cc1-c1ccc2cc(CCN3CCC[C@H]3C)ccc2n1	9.2 L/kg	0.39	50 ng/g	0.5	Active	2 h	42.3 mL/min/kg	30%	0.4	0.57	–	–	–	–	–
Cc1nc(N2CCCC2)ncc1-c1ccc2cc(CCN3CCC[C@H]3C)ccc2n1	8.5 L/kg	–	–	–	Active	4 h	24.2 mL/min/kg	98%	–	–	16	718 ng/g	–	–	–
O=C(c1ccc(OCCCc2c[nH]cn2)cc1)C1CC1	–	–	–	–	Active	–	–	–	–	–	–	–	–	–	–
Cc1nn(C)cc1-c1ccc2cc(CCN3CCC[C@H]3C)ccc2n1	9 L/kg	0.38	425 ng/g	0.5	Active	1.7 h	61.7 mL/min/kg	58%	1.8	0.42	–	–	Active	Active	Cp [13]: 2.5 ng/mL; Activity [15]: Not Active; Activity [16]: Not Active; Activity [17]: Not Active; bioavailability [19]: 77%; solubility [20]: 21 mg/mL (≈ 62.8 mM); inhibition [21]: 86%; Activity [22]: Not Active; Activity [23]: Non-toxic; Activity [24]: Not Active; Activity [25]: Not Active; Activity [26]: Not Active; Activity [27]: Toxic; Activity [28]: Not Active
Cc1c(-c2ccc3cc(CCN4CCC[C@H]4C)ccc3n2)cnn1-c1ccccn1	4.1 L/kg	–	–	–	–	2.4 h	19.7 mL/min/kg	75%	–	–	23	1659 ng/g	–	–	–
Cc1cc2ncc(-c3ccc4cc(CCN5CCC[C@H]5C)ccc4n3)c(C)n2n1	6.3 L/kg	0.3	440 ng/g	0.45	Active	5.3 h	14 mL/min/kg	90%	1.6	0.4	1.5	174 ng/g	Active	Active	Activity [29]: Toxic; Cp [30]: 19.2 ng/mL; Activity [15]: Not Active; Activity [16]: Not Active; Activity [17]: Not Active; bioavailability [19]: 72%; solubility [20]: 8.7 mg/mL (≈ 22.6 mM); inhibition [21]: 96%; Activity [22]: Not Active; Activity [23]: Non-toxic; Activity [24]: Not Active; Activity [25]: Not Active; Activity [26]: Not Active; inhibition [31]: 69%; Activity [32]: Non-toxic; Activity [27]: Toxic; inhibition at 10 µM [33]: 63%; Activity [28]: Not Active; inhibition [34]: 74%
C[C@@H]1CCCN1CCc1cc2cc(-c3ccc(C#N)cc3)ccc2o1	11.6 L/kg	0.06	3082 ng/g	0.06	–	–	25 mL/min/kg	–	–	0.09	–	1728 ng/g	–	–	–
CCOc1ccc(-n2ncc(-c3ccc4cc(CCN5CCC[C@H]5C)ccc4n3)c2C)nn1	7.4 L/kg	0.11	–	0.21	Active	8.3 h	8.83 mL/min/kg	70%	–	–	42	3242 ng/g	Active	Active	–
